Reference: ChEMBL document CHEMBL2157978, “Design, synthesis, and biological evaluation of nonsteroidal cycloalkane[d]isoxazole-containing androgen receptor modulators” (J Med Chem, 2012)
“And” between values parts separate entries of the source, which are not always exact repeats. Identical values can stand only once. The source made the active and inactive calls. How the calls were made is not given here.

What was measured:
Androgen receptor = molecular target: T1, Androgen receptor (Homo sapiens, UniProt P10275); assay: Displacement of [3H]R1881 from wild type human androgen receptor expressed in COS-1 cells co-transfected with pSG5 after 2 hrs by scintillation assay
T1 sequence (P10275 whole entry): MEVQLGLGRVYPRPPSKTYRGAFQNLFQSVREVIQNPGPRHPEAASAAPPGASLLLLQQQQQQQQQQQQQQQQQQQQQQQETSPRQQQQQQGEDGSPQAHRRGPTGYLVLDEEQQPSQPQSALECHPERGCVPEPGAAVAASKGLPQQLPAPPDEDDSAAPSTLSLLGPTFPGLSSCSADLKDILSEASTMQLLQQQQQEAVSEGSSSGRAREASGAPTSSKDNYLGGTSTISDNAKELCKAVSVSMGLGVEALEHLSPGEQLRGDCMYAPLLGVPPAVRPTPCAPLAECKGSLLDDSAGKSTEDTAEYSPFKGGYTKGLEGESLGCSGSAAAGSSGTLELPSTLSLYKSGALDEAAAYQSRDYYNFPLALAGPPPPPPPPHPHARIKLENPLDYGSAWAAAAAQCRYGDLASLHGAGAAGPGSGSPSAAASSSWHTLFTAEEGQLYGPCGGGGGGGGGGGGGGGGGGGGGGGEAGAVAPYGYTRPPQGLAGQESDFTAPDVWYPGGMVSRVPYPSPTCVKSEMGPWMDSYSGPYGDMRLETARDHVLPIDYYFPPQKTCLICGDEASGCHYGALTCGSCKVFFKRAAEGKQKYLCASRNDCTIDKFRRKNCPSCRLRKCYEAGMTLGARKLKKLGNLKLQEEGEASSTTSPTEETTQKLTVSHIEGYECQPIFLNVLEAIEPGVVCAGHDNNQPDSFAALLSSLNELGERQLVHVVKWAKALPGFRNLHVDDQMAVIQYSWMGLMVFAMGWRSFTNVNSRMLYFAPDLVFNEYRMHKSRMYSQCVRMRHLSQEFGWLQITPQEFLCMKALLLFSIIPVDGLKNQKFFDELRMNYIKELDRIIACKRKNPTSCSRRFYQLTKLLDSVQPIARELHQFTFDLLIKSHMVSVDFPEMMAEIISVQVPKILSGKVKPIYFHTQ

[1] = molecular target: T2, Androgen receptor (Homo sapiens) (UniProt P10275); assay: Agonist activity at wild type human androgen receptor expressed in COS-1 cells co-transfected with pSG5 assessed as effect on testosterone induced luciferase activity at 10 uM after 18 hrs relative untreated control; assay type: functional, cell-based
T2 sequence (whole entry): T1 sequence (P10275 whole entry)

[2] = molecular target: Luciferin 4-monooxygenase (Photinus pyralis) (UniProt P08659); assay: Inhibition of Photinus pyralis recombinant luciferase at 10 uM incubated for 20 mins
In short: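 Purified firefly luciferase diluted to 0.1 μg/mL in 1x Reporter Lysis Buffer, with compound added from ethanol stocks (10⁻³–10⁻⁷ mol/L dilutions) in triplicate. Incubated 20 min at rt, then luciferase substrate added and luminescence read. Blank (lysis buffer) and ethanol-vehicle controls were included.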

Sequence of Luciferin 4-monooxygenase (Photinus pyralis) (P08659 whole entry): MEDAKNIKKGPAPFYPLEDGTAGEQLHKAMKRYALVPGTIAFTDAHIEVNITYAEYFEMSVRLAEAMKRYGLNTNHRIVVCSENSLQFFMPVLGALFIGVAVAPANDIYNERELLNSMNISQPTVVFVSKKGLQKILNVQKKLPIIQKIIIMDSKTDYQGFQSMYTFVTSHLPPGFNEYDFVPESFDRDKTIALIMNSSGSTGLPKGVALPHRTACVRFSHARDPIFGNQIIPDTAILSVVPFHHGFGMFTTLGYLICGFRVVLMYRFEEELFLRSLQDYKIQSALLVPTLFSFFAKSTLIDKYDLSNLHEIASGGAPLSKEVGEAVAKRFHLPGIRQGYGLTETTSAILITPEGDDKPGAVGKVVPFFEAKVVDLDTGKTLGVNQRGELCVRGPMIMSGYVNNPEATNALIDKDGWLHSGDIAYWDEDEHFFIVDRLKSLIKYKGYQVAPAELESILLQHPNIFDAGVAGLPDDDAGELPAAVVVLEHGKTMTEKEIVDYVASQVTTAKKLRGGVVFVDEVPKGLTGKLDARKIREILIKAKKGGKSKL

Compound	IC50 (Androgen receptor)	Activity [1]	inhibition [2]
N#Cc1ccc(C2=NOC3CCCCCC23)c(C(F)(F)F)c1 (stereo unspecified) [listing 1 of 2 here]	1150 nM		
O=[N+]([O-])c1ccc(C2=NOC3CCCCCCC23)c(C(F)(F)F)c1 (stereo unspecified) [listing 1 of 2 here]	776 nM		
O=[N+]([O-])c1ccc(C2=NO[C@@H]3CCC[C@H]23)cc1C(F)(F)F	302 nM	inactive	inactive
N#Cc1ccc(C2=NO[C@H]3CCC[C@@H]23)cc1C(F)(F)F	617 nM	inactive	inactive
N#Cc1ccc(C2=NO[C@@H]3CCC[C@H]23)cc1C(F)(F)F	224 nM	inactive	inactive
O=[N+]([O-])c1ccc(C2=NO[C@H]3CCC[C@@H]23)cc1C(F)(F)F	2510 nM	inactive	inactive
COc1ccc(C2=NOC3CCCCC23)cc1 (stereo unspecified)		inactive	inactive
COc1cccc(C2=NOC3CCCCC23)c1 (stereo unspecified)		inactive	inactive
Clc1ccc(C2=NOC3CCCCC23)cc1 (stereo unspecified)		inactive	inactive
Clc1ccccc1C1=NOC2CCCCC12 (stereo unspecified)		inactive	inactive
Fc1ccc(C2=NOC3CCCCC23)cc1 (stereo unspecified)		inactive	inactive
N#Cc1ccc(C2=NOC3CCCCCC23)c(C(F)(F)F)c1 (stereo unspecified) [listing 2 of 2 here]		inactive	inactive
O=[N+]([O-])c1ccc(C2=NOC3CCCCCCC23)c(C(F)(F)F)c1 (stereo unspecified) [listing 2 of 2 here]		inactive	inactive
c1ccc(C2=NOC3CCCCC23)cc1 (stereo unspecified)		inactive	inactive
c1ccc2c(C3=NOC4CCCCC34)cccc2c1 (stereo unspecified)		inactive	inactive
N#Cc1ccc(C2=NOC3CCCCCC23)c(C(F)(F)F)c1 (cis isomer) [listing 1 of 2 here]	1000 nM		
O=[N+]([O-])c1ccc(C2=NOC3CCCCCCC23)c(C(F)(F)F)c1 (cis isomer) [listing 1 of 2 here]	741 nM		
COc1ccc(C2=NOC3CCCCC23)cc1 (cis isomer)		inactive	inactive
Clc1ccc(C2=NOC3CCCCC23)cc1 (cis isomer)		inactive	inactive
Fc1ccc(C2=NOC3CCCCC23)cc1 (cis isomer)		inactive	inactive
N#Cc1ccc(C2=NOC3CCCCCC23)c(C(F)(F)F)c1 (cis isomer) [listing 2 of 2 here]		inactive	inactive
O=[N+]([O-])c1ccc(C2=NOC3CCCCCCC23)c(C(F)(F)F)c1 (cis isomer) [listing 2 of 2 here]		inactive	inactive
c1ccc(C2=NOC3CCCCC23)cc1 (cis isomer)		inactive	inactive
c1ccc2c(C3=NOC4CCCCC34)cccc2c1 (cis isomer)		inactive	inactive
N#Cc1ccc(C2=NOC3CCCCCCC23)cc1C(F)(F)F (racemic)	295 nM	inactive	inactive
COc1ccccc1C1=NOC2CCCCC12 (racemic)		inactive	inactive
O=[N+]([O-])c1ccc(C2=NOC3CCCCC23)cc1 (racemic)		inactive	inactive

The next lines start with the values.

IC50 (Androgen receptor)	Activity [1]	inhibition [2]	Compound
309 nM	inactive	inactive	O=[N+]([O-])c1ccc(C2=NO[C@@H]3CCCCC[C@H]23)c(C(F)(F)F)c1
389 nM	inactive	inactive	O=[N+]([O-])c1ccc(C2=NO[C@H]3CCCCC[C@@H]23)c(C(F)(F)F)c1
661 nM and 813 nM	inactive	inactive	Fc1ccc(C2=NOC3CCCCCC23)c(C(F)(F)F)c1 (stereo unspecified)
2000 nM			N#Cc1ccc(C2=NOC3CCCCCCC23)c(C(F)(F)F)c1 (stereo unspecified) [listing 1 of 2 here]
1150 nM			N#Cc1ccc(C2=NOC3CCCCC23)c(C(F)(F)F)c1 (stereo unspecified) [listing 1 of 2 here]
64.6 nM			N#Cc1cccc(C2=NOC3CCCCC23)c1C(F)(F)F (stereo unspecified) [listing 1 of 2 here]
129 nM	inactive	inactive	O=[N+]([O-])c1ccc(C2=NO[C@@H]3CCCC[C@H]23)c(C(F)(F)F)c1
263 nM	inactive	inactive	O=[N+]([O-])c1ccc(C2=NO[C@H]3CCCC[C@@H]23)c(C(F)(F)F)c1
977 nM			Fc1ccc(C2=NOC3CCCCC23)c(C(F)(F)F)c1 (stereo unspecified) [listing 1 of 2 here]
	inactive	inactive	Fc1ccc(C2=NOC3CCCCC23)c(C(F)(F)F)c1 (stereo unspecified) [listing 2 of 2 here]
	inactive	inactive	Fc1ccccc1C1=NOC2CCCCC12 (stereo unspecified)
	inactive	inactive	N#Cc1ccc(C2=NOC3CCCCC23)c(C(F)(F)F)c1 (stereo unspecified) [listing 2 of 2 here]
	inactive	inactive	N#Cc1ccc(C2=NOC3CCCCC23)cc1 (stereo unspecified)
	inactive	inactive	N#Cc1ccc(C2=NOC3CCCCCCC23)c(C(F)(F)F)c1 (stereo unspecified) [listing 2 of 2 here]
	inactive	inactive	N#Cc1cccc(C2=NOC3CCCCC23)c1C(F)(F)F (stereo unspecified) [listing 2 of 2 here]
646 nM			N#Cc1ccc(C2=NOC3CCCCCCC23)c(C(F)(F)F)c1 (cis isomer) [listing 1 of 2 here]
1780 nM			N#Cc1ccc(C2=NOC3CCCCC23)c(C(F)(F)F)c1 (cis isomer) [listing 1 of 2 here]
79.4 nM			N#Cc1cccc(C2=NOC3CCCCC23)c1C(F)(F)F (cis isomer) [listing 1 of 2 here]
1150 nM			Fc1ccc(C2=NOC3CCCCC23)c(C(F)(F)F)c1 (cis isomer) [listing 1 of 2 here]
	inactive	inactive	Clc1ccccc1C1=NOC2CCCCC12 (cis isomer)

IC50 (Androgen receptor)	Activity [1]	inhibition [2]	Compound
	inactive	inactive	Fc1ccc(C2=NOC3CCCCC23)c(C(F)(F)F)c1 (cis isomer) [listing 2 of 2 here]
	inactive	inactive	N#Cc1ccc(C2=NOC3CCCCC23)c(C(F)(F)F)c1 (cis isomer) [listing 2 of 2 here]
	inactive	inactive	N#Cc1ccc(C2=NOC3CCCCCCC23)c(C(F)(F)F)c1 (cis isomer) [listing 2 of 2 here]
	inactive	inactive	N#Cc1cccc(C2=NOC3CCCCC23)c1C(F)(F)F (cis isomer) [listing 2 of 2 here]
1350 nM			Fc1ccc(C2=NOC3CCCC23)c(C(F)(F)F)c1 (cis isomer; 5g) [listing 1 of 2 here]
	inactive	inactive	Fc1ccc(C2=NOC3CCCC23)c(C(F)(F)F)c1 (cis isomer; 5g) [listing 2 of 2 here]
	inactive	inactive	Clc1cccc(C2=NOC3CCCCC23)c1 (cis isomer; 6n)
5890 nM			Fc1ccc(C2=NOC3CCCCCCC23)cc1C(F)(F)F (cis isomer; 8f) [listing 1 of 2 here]
	inactive	inactive	Fc1ccc(C2=NOC3CCCCCCC23)cc1C(F)(F)F (cis isomer; 8f) [listing 2 of 2 here]
	inactive	inactive	Fc1ccc(C2=NOC3CCCCCCC23)c(C(F)(F)F)c1 (cis isomer; 8g)
2820 nM			Fc1ccc(C2=NOC3CCCCCCC23)cc1C(F)(F)F (cis isomer; cis) [listing 1 of 2 here]
13200 nM			Fc1ccc(C2=NOC3CCCCCCC23)c(C(F)(F)F)c1 (cis isomer; cis) [listing 1 of 2 here]
1550 nM			Fc1ccc(C2=NOC3CCCC23)c(C(F)(F)F)c1 (cis isomer; cis) [listing 1 of 2 here]
	inactive	inactive	Clc1cccc(C2=NOC3CCCCC23)c1 (cis isomer; cis)
	inactive	inactive	Fc1ccc(C2=NOC3CCCC23)c(C(F)(F)F)c1 (cis isomer; cis) [listing 2 of 2 here]
	inactive	inactive	Fc1ccc(C2=NOC3CCCCCCC23)c(C(F)(F)F)c1 (cis isomer; cis) [listing 2 of 2 here]
	inactive	inactive	Fc1ccc(C2=NOC3CCCCCCC23)cc1C(F)(F)F (cis isomer; cis) [listing 2 of 2 here]
708 nM	inactive	inactive	O=[N+]([O-])c1ccc(C2=NOC3CCCCCCC23)cc1C(F)(F)F (racemic)
	inactive	inactive	Fc1cccc(C2=NOC3CCCCC23)c1 (racemic)
